Data set [1] in a line: Inhibition of PDE4 in human whole blood PBMC assessed as reduction in LPS-induced TNFalpha production after 24 hrs by ELISA. The method in brief:
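Heparinized whole blood from healthy donors was preincubated with LPS (1 μg/mL final) at 37 °C for 10 min. It was then added to compounds in DMSO and incubated 24 h at 37 °C with agitation, then centrifuged. Serum TNF-α was measured by sandwich ELISA with TMB read-out at 450 nm. Experiments were done 2−3 times and duplicates were averaged.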

In data set [2] the target is 3',5'-cyclic-AMP phosphodiesterase 4B (Homo sapiens, UniProt Q07343). In words: Inhibition of recombinant human PDE4B1 using [3H]-cAMP as substrate […] measured after 60 mins by scintillation proximity assay. Put shortly:
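Compounds ranged from 10 μM to 10 pM. The reaction was started with PDE4 enzyme and run 60 min at room temperature with agitation (about 10−20% conversion), then stopped with SPA beads. [3H]-AMP was counted by scintillation.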
A general note: SPA uses beads or plates that emit light when radiolabelled molecules are held near them.

Data set [3] in a line: Thermodynamic solubility of the compound at 22 degC. The format is physicochemical. The settings on record: read-out: Therm_solubility.
The subject of data set [4] is Rattus norvegicus. Kind of data set: Antiinflammatory activity in Sprague-Dawley rat LPS-induced neutrophilia model assessed as inhibition of LPS-induced increase in netrophils in bronchoalveolar lavage at 1000 ug/kg, it administered single dose as microspray dosed 1 hr prior to nebulized LPS challenge measured after 4 hrs by flow cytometric analysis. The format is functional. Put shortly: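 Compound was suspended in PBS with 0.2% Tween 80, homogenized, and lower doses were made by 1:10 dilution. Rats (male Sprague-Dawley, 230−280 g, fasted, isoflurane) received 0.2 mL intratracheally by microsprayer, about 1 cm above the carina. Nebulized LPS challenge (30 mL over 40 min) followed 1 h later. BAL neutrophils were counted by flow cytometry 4 h after challenge.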
In general terms: In flow cytometry, cells or beads pass a laser one at a time.

The species entered for data set [5] is Rattus norvegicus. The settings on record: Sprague-Dawley, 2000 ug/kg.
For data set [6], the species on record is Rattus norvegicus. The settings on record: Sprague-Dawley, 2000 ug/kg. The source holds these as a separate data set.
Data set [7] can be described thus: Apparent permeability of the compound by PAMPA assay. The format is physicochemical. (PAMPA measures passive passage across an artificial lipid membrane.)

Structures are written as SMILES. In brackets after ≈: the same amount, converted by molar mass. Activity calls are given as the source filed them. The calls are words filed in the database; no cut-off is given here.

3',5'-cyclic-AMP phosphodiesterase 4B, sequence (Q07343 whole entry): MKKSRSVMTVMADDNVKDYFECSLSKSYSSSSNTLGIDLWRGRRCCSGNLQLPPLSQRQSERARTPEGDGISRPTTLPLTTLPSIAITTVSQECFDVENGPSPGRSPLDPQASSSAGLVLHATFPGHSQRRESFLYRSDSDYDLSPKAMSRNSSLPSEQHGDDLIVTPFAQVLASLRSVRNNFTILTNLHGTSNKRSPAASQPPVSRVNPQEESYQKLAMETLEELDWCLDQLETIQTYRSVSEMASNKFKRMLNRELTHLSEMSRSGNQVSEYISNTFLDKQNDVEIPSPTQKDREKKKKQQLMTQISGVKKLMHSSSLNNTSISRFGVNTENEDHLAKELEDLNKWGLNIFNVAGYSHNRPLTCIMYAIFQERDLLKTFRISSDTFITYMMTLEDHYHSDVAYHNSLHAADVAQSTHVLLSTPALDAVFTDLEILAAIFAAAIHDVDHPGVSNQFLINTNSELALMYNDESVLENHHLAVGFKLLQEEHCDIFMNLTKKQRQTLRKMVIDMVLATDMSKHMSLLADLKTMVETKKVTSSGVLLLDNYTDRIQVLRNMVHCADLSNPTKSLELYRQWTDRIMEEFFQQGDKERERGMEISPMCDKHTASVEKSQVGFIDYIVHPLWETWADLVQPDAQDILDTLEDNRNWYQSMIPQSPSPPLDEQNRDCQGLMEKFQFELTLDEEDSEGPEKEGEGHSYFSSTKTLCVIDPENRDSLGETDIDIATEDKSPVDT

Regarding `CCOC(=O)c1ccc(-c2cccc(-c3cc(Nc4cccc(OC)c4)c4c(n3)CCNC4=O)c2)cc1`, the IC50 (as a rule, the point on the concentration scale where inhibition reaches its midpoint) in data set [1] turned out to be 1.2 nM; in data set [2], 7.2 nM.

For the compound `O=C1NCCc2nc(-c3ccccc3)cc(Nc3ccc(C[C@@H](O)CO)cc3)c21`, the IC50 in data set [1] came to 0.49 nM; in data set [2], 8.7 nM.

As to `COc1cccc(Nc2cc(-c3cccc(-c4cccc(C(=O)NC5CC5)c4)c3)nc3c2C(=O)NCC3)c1`, the IC50 stood at 0.43 nM in data set [1] and 2.1 nM in data set [2].

As for `O=C1NCCc2nc(-c3ccccc3)cc(Nc3cccc4cnccc34)c21`, the IC50 in data set [2] is 14 nM.

With `COc1cccc(Nc2cc(-c3cccc(OC)c3)nc3c2C(=O)NCC3)c1`, the half-maximal inhibitory concentration (IC50) in data set [2] was determined as 8.4 nM.

`COc1cccc(Nc2cc(-c3cccc(Sc4cccc(OC)c4)c3)nc3c2C(=O)NCC3)c1`: the IC50 in data set [1] was 3.4 nM; in data set [2], 1.6 nM.

Turning to `COc1cccc(Nc2cc(-c3cccc(-c4cccc(O)c4)c3)nc3c2C(=O)NCC3)c1`, the IC50 amounted to 4.2 nM in data set [1] and 1.8 nM in data set [2].

In the case of `O=C1NCCc2nc(-c3ccccc3)cc(Nc3cccc(CO)c3)c21`, the IC50 in data set [2] amounted to 24 nM.

`COc1cccc(Nc2nc(-c3ccccc3)nc3c2C(=O)NCC3)c1`: the IC50 in data set [1] was determined as 40 nM; in data set [2], 52 nM.

Consider `O=C1NCCc2nc(-c3ccc(F)c(F)c3)cc(Nc3cccc4ncccc34)c21`, for which the figures for the IC50 in data set [1] and in data set [2] were 1.5 nM and 0.75 nM, respectively.

`O=C1NCCc2nc(-c3ccccc3)cc(Nc3ccc4ncccc4c3)c21`: the IC50 in data set [1] is 4.8 nM; in data set [2], 2.3 nM.

For `Cn1nc(Nc2cc(-c3ccccc3)nc3c2C(=O)NCC3)c2cccnc21`, the IC50 in data set [2] came to 11 nM.

For `COc1cccc(Nc2cc(-c3cc[n+]([O-])cc3)nc3c2C(=O)NCC3)c1`, in data set [2], the IC50 is 51 nM.

On to `CNC(=O)c1cnc(-c2ccccc2)cc1Nc1cccc2ncccc12`, for which the IC50 in data set [2] was 5800 nM.

Turning to `O=C(Nc1c(Cl)cncc1Cl)c1ccc(OC(F)F)c(OCC2CC2)c1` [ROFLUMILAST], the 50% inhibitory concentration (IC50) in data set [1] came out at 4 nM. Moreover, in data set [3], the solubility thermodynamic was determined as 0.52 µg/mL (≈ 1.29 µM). In addition, in the data set with Rattus norvegicus [4], the inhibition in vivo (commonly how much of the control response was suppressed) at 1 mg/kg came to 80%. The inhibition result in the data set listed under Rattus norvegicus [5] was “Active”. Also, the inhibition result in the data set listed under Rattus norvegicus [6] was “inactive”.

For the compound `O=C1NCCc2nc(-c3ccccc3)cc(Nc3cccc4ncccc34)c21`, the IC50 in data set [1] amounted to 0.92 nM; in data set [2], 0.96 nM.

Take `CCOC(=O)c1ccc(-c2cccc(-c3cc(Nc4cccc5ncccc45)c4c(n3)CCNC4=O)c2)cc1`: the IC50 in data set [1] was found to be 0.66 nM; in data set [2], 1.2 nM.

Consider `COc1cc(Nc2cc(-c3ccccc3)nc3c2C(=O)NCC3)cc(OC)c1`, for which the IC50 in data set [2] came out at 27 nM.

Turning to `Cc1ccncc1Nc1cc(-c2ccccc2)nc2c1C(=O)NCC2`, the IC50 in data set [2] is 42 nM.

Regarding `O=C1NCCc2nc(-c3ccccc3)cc(Nc3cccc4c3ccc[n+]4[O-])c21`, the IC50 was found to be 0.47 nM in data set [1] and 0.43 nM in data set [2].

With `O=C1NCCc2nc(-c3ccccc3)cc(Nc3nn(-c4ccccc4)c4ncccc34)c21`, the IC50 in data set [2] was found to be 56 nM.

As for `COc1cccc(Nc2cc(-c3ccncc3)nc3c2C(=O)NCC3)c1`, the figures for the IC50 in data set [1] and in data set [2] were 6.5 nM and 3.6 nM, respectively.

Take `O=C1NCCc2nc(-c3ccccc3)cc(NCCc3ccncc3)c21`: the IC50 in data set [2] is 12 nM.

Turning to `COc1cccc(Nc2cc(-c3cccc(OC)c3)nc3c2/C(=N/C#N)NCC3)c1`, the half-inhibitory concentration (IC50) in data set [2] was 13 nM.

As for `COc1cccc(Nc2cc(-c3cccc(-c4cccc(C(=O)NCCN(C)C)c4)c3)nc3c2C(=O)NCC3)c1`, the IC50 in data set [1] was determined as 2.8 nM; in data set [2] it was 0.23 nM.

For `N#Cc1cccc(Nc2cc(-c3ccccc3)nc3c2C(=O)NCC3)c1`, the IC50 in data set [1] was found to be 13 nM; in data set [2], 3.3 nM.

With `COc1cccc(Nc2cc(-c3cccc(OC)c3)nc3c2/C(=N/O)NCC3)c1`, the IC50 in data set [2] was determined as 2000 nM.

In the case of `COc1cc(Nc2cc(-c3ccccc3)nc3c2C(=O)NCC3)ccc1C(=O)O`, the IC50 came to 9.9 nM in data set [1] and 2.3 nM in data set [2].

Consider `NC(=O)c1cccc(Nc2cc(-c3ccccc3)nc3c2C(=O)NCC3)c1`, for which the IC50 in data set [2] came out at 12 nM.

As for `COc1cccc(Nc2cc(-c3ccccc3)nc3c2C(=O)NCC3)c1`, the IC50 is 5.4 nM in data set [1] and 1.6 nM in data set [2]. Also, in data set [7], the Papp (commonly a coefficient for how fast a substance crosses the barrier) turned out to be 2 ×10⁻⁶ cm/s.

For the compound `COc1cccc(Nc2cc(C3CC3)nc3c2C(=O)NCC3)c1`, the IC50 in data set [2] came out at 8.5 nM.

As for `COc1cccc(Nc2cc(-c3ccccc3OC)nc3c2C(=O)NCC3)c1`, the half-inhibitory concentration (IC50) in data set [2] amounted to 32 nM.

For the compound `COc1cccc(Nc2cc(-c3ccccc3)nc3c2C(=O)NC(C)C3)c1` (stereo not given), the values for the IC50 in data set [1] and in data set [2] were 270 nM and 120 nM, respectively.

With `O=C1NCCc2nc(-c3ccccc3)cc(Nc3n[nH]c4ncccc34)c21`, the IC50 in data set [1] worked out at 3 nM; in data set [2], 5.6 nM.

Take `O=C(NC1CC1)c1cccc(-c2cccc(-c3cc(Nc4ccnc5ccccc45)c4c(n3)CCNC4=O)c2)c1`: the values for the IC50 in data set [1] and in data set [2] were 0.46 nM and 0.27 nM, respectively.

As for `COc1cccc(Nc2cc(-c3ccccc3)ncc2C(N)=O)c1`, the IC50 in data set [2] stood at 240 nM.

`COc1cccc(Nc2cc(-c3cccc(-c4cc(C(=O)O)ccc4O)c3)nc3c2C(=O)NCC3)c1`: the IC50 in data set [1] amounted to 140 nM; in data set [2] it was 9.6 nM.

On to `O=C(NC1CC1)c1cccc(-c2cccc(-c3cc(Nc4cncc5ccccc45)c4c(n3)CCNC4=O)c2)c1`, for which the IC50 in data set [1] came to 1.1 nM; in data set [2], 0.32 nM.

Take `COc1cccc(Nc2cc(-c3ccccc3)nc3c2C(=O)NCC3C)c1` (stereo not given): in data set [2], the IC50 is 640 nM.

As for `O=C(O)c1ccc(-c2cccc(-c3cc(Nc4cccc5ncccc45)c4c(n3)CCNC4=O)c2)cc1`, the IC50 turned out to be 0.52 nM in data set [1] and 0.11 nM in data set [2].

For `COc1cccc(Nc2cc(-c3cccc(-c4ccc(C(=O)O)cc4)c3)nc3c2C(=O)NCC3)c1`, the values for the IC50 in data set [1] and in data set [2] were 5.7 nM and 0.35 nM, respectively. In addition, in data set [7], the Papp is 3.5 ×10⁻⁶ cm/s.

Take `O=C(NC1CC1)c1cccc(-c2cccc(-c3cc(Nc4cccc5c4ccc[n+]5[O-])c4c(n3)CCNC4=O)c2)c1`: the IC50 turned out to be 0.075 nM in data set [1] and 0.045 nM in data set [2].

Regarding `O=C1NCCc2nc(-c3ccccc3)cc(Nc3ccc(CCO)cc3)c21`, the IC50 in data set [2] was found to be 12 nM.

For the compound `COc1cccc(Nc2cc(-c3cccc(-c4cccc(C(N)=O)c4)c3)nc3c2C(=O)NCC3)c1`, the IC50 in data set [1] amounted to 2.3 nM; in data set [2], 0.28 nM.

As for `Nc1cc(-c2ccccc2)nc2c1C(=O)NCC2`, the half-maximal inhibitory concentration (IC50) in data set [2] was 2400 nM.

`NC(=O)c1cnc(-c2ccccc2)cc1Nc1cccc2ncccc12`: the IC50 in data set [2] came to 35 nM.

As for `O=C1NCCc2nc(-c3cccc(-c4cccc(O)c4)c3)cc(Nc3cccc4ncccc34)c21`, the values for the IC50 in data set [1] and in data set [2] were 0.5 nM and 0.89 nM, respectively.

For the compound `N#C/N=C1\NCCc2nc(-c3ccc(F)c(F)c3)cc(Nc3cccc4ncccc34)c21`, the results for the IC50 in data set [1] and in data set [2] were 17 nM and 0.89 nM, respectively.

With `CN(C)CCCNC(=O)c1cccc(-c2cccc(-c3cc(Nc4cccc5ncccc45)c4c(n3)CCNC4=O)c2)c1`, the IC50 in data set [1] was 0.36 nM; in data set [2], 0.11 nM.

As to `NC(=O)c1ccc(Nc2cc(-c3ccccc3)nc3c2C(=O)NCC3)cc1`, the figures for the half-inhibitory concentration (IC50) in data set [1] and in data set [2] were 4.2 nM and 1.5 nM, respectively.

`COc1cccc(Nc2cc(-c3cccc(Br)c3)nc3c2C(=O)NCC3)c1`: in data set [2], the IC50 is 8.2 nM.

As to `O=C1NCCc2nc(-c3ccccc3)cc(NCc3ccncc3)c21`, the IC50 in data set [2] worked out at 25 nM.

Regarding `COC(=O)c1ccc(O)c(-c2cccc(-c3cc(Nc4cccc(OC)c4)c4c(n3)CCNC4=O)c2)c1`, the IC50 in data set [1] was 4.2 nM; in data set [2], 5.6 nM.

For the compound `O=C1NCCc2nc(-c3ccccc3)cc(Nc3cccc4ccccc34)c21`, the IC50 in data set [2] turned out to be 11 nM.

Values taken from ChEMBL document CHEMBL4033796, “4-Amino-7,8-dihydro-1,6-naphthyridin-5(6 H)-ones as Inhaled Phosphodiesterase Type 4 (PDE4) Inhibitors: Structural Biology and Structure-Activity Relationships” (J Med Chem, 2018).
